From PubChem BioAssay
CHT PAM: human CHT allosteric activation; Q9GZV3; CHT-expressing cells, membrane potential dye, choline EC20; stronger effect = higher value; LV-AA mutant CHT in HEK293 cells; B-score at 10 µM; 310,000 tested, 0.49% active;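 active = initial fluorescence not abnormally high and integrated response B-score, plate-corrected, over 3 SD above library mean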
Target sequence (Q9GZV3 whole entry, looked up): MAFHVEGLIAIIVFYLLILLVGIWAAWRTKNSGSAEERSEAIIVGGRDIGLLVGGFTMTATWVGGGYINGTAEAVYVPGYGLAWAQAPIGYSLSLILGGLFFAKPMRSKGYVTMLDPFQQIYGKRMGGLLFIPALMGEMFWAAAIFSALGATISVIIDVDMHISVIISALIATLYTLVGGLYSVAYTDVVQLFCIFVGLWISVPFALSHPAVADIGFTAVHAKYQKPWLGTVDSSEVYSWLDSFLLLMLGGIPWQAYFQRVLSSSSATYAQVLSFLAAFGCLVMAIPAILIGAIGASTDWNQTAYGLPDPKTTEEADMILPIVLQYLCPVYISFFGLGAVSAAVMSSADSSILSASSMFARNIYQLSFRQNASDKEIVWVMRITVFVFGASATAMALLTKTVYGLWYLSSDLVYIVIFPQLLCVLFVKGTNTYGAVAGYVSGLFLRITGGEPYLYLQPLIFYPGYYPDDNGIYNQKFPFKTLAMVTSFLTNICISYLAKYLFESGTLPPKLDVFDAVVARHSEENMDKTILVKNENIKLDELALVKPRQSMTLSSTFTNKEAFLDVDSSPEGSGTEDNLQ
PolyA inhibitor: inhibitors of polyadenylation in S. cerevisiae. activity score, % at 12 µM. 300,000 tested, 0.02% active. S. cerevisiae SKY197-pL101 polyadenylation reporter, beta-gal luminescence; efflux-impaired pdr1/pdr3 knockout yeast; score 100 = 6 SD above DMSO;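 active = lowest replicate activity score at least 50, where 100 means six control SD above control mean; inconclusive = lowest score under 50 but half or more replicates reach 50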;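 note: yeast exposed to compound for 9 h at 30 °C; higher score means more reporter readthrough which indicates perturbed polyadenylation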
CHT inh: inhibitors of human choline transporter CHT. Q9GZV3. CHT-expressing cells, membrane potential dye, choline response; stronger effect = lower value. B-score at 10 µM. 310,000 tested, 0.86% active. AID 488975;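 active = B-score over 3 SD under the library average, and starting fluorescence ratio not unusually high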;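 note: choline stimulus applied at its EC90 after an EC20 pre-addition; B-score computed on integrated fluorescence ratio after choline addition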
T cruzi inh: blocks replication of Trypanosoma cruzi. T. cruzi beta-gal in NIH3T3, luminescence, 90 h. inhibition, % (concentration not given with the values). 300,000 tested, 1.4% active;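 active = mean inhibition across valid replicates above about 55%, limit read from the data; inconclusive = mean below that limit but half or more replicates reach it; inactive = mean below it, under half of replicates reach it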;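 note: signal also drops with host cell toxicity which is not excluded here; higher percent means less beta-gal luminescence so fewer parasites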
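System: mouse NIH/3T3 fibroblasts infected with β-gal-expressing T. cruzi Tulahuen C4 / Input: NIH/3T3 cells, 5,000 per well / Buffer or medium: Low-serum DMEM with 2% FBS / Probe or stimulus: 5000 reporter trypomastigotes per well / Schedule: ≥90 h infection period, 3 h prior cell attachment / Measured by: GalScreen luminescence, 60 min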
CHT block conf: confirmation of human choline transporter CHT inhibitors | shares compounds with CHT inh | AID 493221 | CHT activity remaining % of control (stronger effect = lower value), % at 10 µM | CHT-expressing cells, choline membrane potential dye; LV-to-AA substituted CHT, HEK293 cells | 2,400 tested, 70% active;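 active = choline transporter activity left, mean of duplicates at 10 µM, below buffer-only control mean minus 3 SD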;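 note: depolarization triggered by choline at its EC90 following an EC20 pre-addition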
HEK293 CHT ctr: counter-screen for CHT inhibitors: effect in parental HEK293 cells; membrane potential ratio readout (active if shifted either direction beyond buffer ±3SD; no single direction) at 10 µM; shares compounds with CHT inh; AID 493222; 2,400 tested, 4% active; membrane potential dye, choline response; active = decrease or increase beyond buffer ±3SD;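 note: parental cells lack the transporter so any hit is non-specific; ratio is peak minus trough fluorescence over baseline after EC90 choline challenge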
CHT activ conf: confirmation of human choline transporter (CHT) activators; shares compounds with CHT PAM; CHT-expressing cells, membrane potential dye fluorescence (FDSS); % of choline EC20–EC90 response window; HEK293 expressing CHT LV-AA mutant; choline added at its EC20; activation, % at 10 µM; 2,500 tested, 91% active;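 active = primary screen active, with duplicate mean activation above negative control mean plus 3 SD, cut at about 11% in these data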
HEK293 MP dye: activity in parental HEK293 cells lacking CHT; shares compounds with CHT PAM; membrane potential dye fluorescence (FDSS); measured after EC20 choline addition; ratio readout change at 10 µM, hits read low; 2,500 tested, 62% active; AID 623908;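 active = duplicate-averaged ratio beyond 3 SD from buffer wells, up or down, though filed actives are nearly all decreases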
Hits are given with their value; n = inactive; u = inconclusive; x = no result given. In the library only some 2.6% were active in any assay of this set; here they are far more common.

SMILES	CHT PAM	PolyA inhibitor	CHT inh	T cruzi inh	CHT block conf	HEK293 CHT ctr	others
CCON1C(=O)CN(C(=O)OC)C1c1ccc(Cl)cc1Cl (stereo not given)	n	n	n	n	x	x	CHT activ conf=n;HEK293 MP dye=n
COc1ccc(Cl)cc1NC(=O)Cn1c(NCCO)nc2ccccc21	n	n	n	n	x	x
CCc1nnc(NC(=O)CCC(=O)Nc2ccc(Cl)cc2)s1	n	n	n	n	x	x
CCc1ccc(OC)c(S(=O)(=O)Nc2ccc(Cc3ccncc3)cc2)c1	n	n	n	n	x	x
O=C(CSc1ccc2ccccc2c1)Nc1ccncc1	n	n	-6	n	52%	n
Cc1ccc(S(=O)(=O)N2CCN(C(=O)Cc3c(F)cccc3Cl)CC2)cc1	n	n	n	n	x	x
CCCCN(CCCC)CCNC(=O)c1cn(CC)c2ccc(S(=O)(=O)N3CCc4ccccc4C3)cc2c1=O	n	n	-9.2	n	12%	n
Cc1c(NC(=O)/C=C/c2cn(-c3ccccc3)nc2-c2ccccc2)c(=O)n(-c2ccccc2)n1C	n	n	-5.7	n	65%	n
Cc1sc2ncn3c(C)nnc3c2c1C	7.02	n	n	n	x	x	CHT activ conf=58.6;HEK293 MP dye=-57.5
O=[N+]([O-])c1cc([N+](=O)[O-])c(Oc2cncc(Cl)c2)cc1NC1CCCCCCC1	n	n	n	n	x	x
CCCc1nc(SCC(=O)N2CCCCCC2)c2c(=O)n(C)c(=O)n(C)c2n1	n	n	n	n	x	x
CN(C)c1ccc2nc3ccc(=[N+](C)C)cc-3sc2c1	n	x	n	n	x	x
CCn1cc([N+](=O)[O-])c(C(=O)N2CCCCCC2)n1	n	n	n	n	x	x
Cc1nnc(NS(=O)(=O)c2ccc(Br)cc2)s1	n	n	n	n	x	x
CC(C)Oc1ccc(/C=N/NC(=O)C(CSCc2ccccc2)NC(=O)c2ccc([N+](=O)[O-])cc2)cc1 (stereo not given)	n	n	-5.5	n	n	n
CCOc1ccc(S(=O)(=O)N2CCN(C(=O)c3ccncc3)CC2)cc1	n	n	n	n	x	x
Cc1n[nH]c(C)c1Cc1c(F)cccc1Cl	n	n	n	n	x	x
O=C(NCC1CCCN1S(=O)(=O)c1cccs1)c1c(F)cccc1F (stereo not given)	n	n	n	n	x	x
COc1ccc(C2=NOC(C(=O)N(C)Cc3ccccc3)C2)cc1 (stereo not given)	n	n	n	n	x	x
Cc1cc(NCCCN(C)C)n2nc(-c3cccs3)cc2n1	13	n	n	n	x	x	CHT activ conf=39;HEK293 MP dye=-89
CCOc1ccc(N(CC(=O)NC2CCCCC2)C(=O)CCCC(=O)Nc2ccccn2)cc1	n	n	n	n	x	x
Cc1ccc2cc3c(NS(=O)(=O)c4cccc5nonc45)nn(CC(C)C)c3nc2c1	n	n	-6	n	64%	n
Cc1cccn2c(=O)c(C=NCCO)c(Nc3ccc(Cl)cc3)nc12	n	n	n	n	x	x
Cc1cc(OC(C)C(=O)NCCCn2ccnc2)c2c(C)cc(=O)oc2c1 (stereo not given)	n	n	n	n	x	x	CHT activ conf=45;HEK293 MP dye=-39
S=c1[nH]c2ccc(Cl)cc2[nH]1	n	n	n	n	x	x
SMILES	CHT PAM	PolyA inhibitor	CHT inh	T cruzi inh	CHT block conf	HEK293 CHT ctr	others
CCOC(=O)c1c(NC(=O)N/N=C/c2ccc(O)c(OC)c2)sc(C(C)=O)c1C	n	n	n	n	x	x
COC(=O)CNC(c1ccccc1)c1cc(C)ccc1NC(=O)CNC(=O)OCc1ccccc1 (stereo not given)	n	n	n	n	x	x
CC1CCN(C(=O)CSc2nc(C(C)C)nc3c2c(=O)n(C)c(=O)n3C)CC1	n	n	n	n	x	x
CCOc1ccc(C(=O)Nc2ccc(S(=O)(=O)N3CCN(C)CC3)cc2)cc1	n	n	n	n	x	x
Cn1cc(C(=O)N2CCc3ccccc3C2)c(=O)c2cc(S(=O)(=O)N3CCOCC3)ccc21	n	n	-6	n	n	n
CC(NCCC(Cc1ccccc1)c1ccco1)c1ccccc1 (stereo not given)	n	n	n	n	x	x
Cc1ccc(C(C)C)c(OCC(=O)NS(=O)(=O)c2ccc(Cl)cc2)c1	n	n	-6.4	n	14%	n
COc1cc2c(cc1OC)-c1cc(OCCN3CCOCC3)nc(=O)n1CC2	6.5	n	n	n	x	x	CHT activ conf=55;HEK293 MP dye=-44
COc1ccc(C(=O)c2coc3ccc(O)c(CN4CCOCC4)c23)cc1	n	n	n	n	x	x	CHT activ conf=17.6;HEK293 MP dye=n
Cc1nc2cc(C(=O)N3c4ccccc4CC3C)ccc2s1 (stereo not given)	n	n	-5.3	n	56%	n
CCC(C(=O)NCCCN1CC(C)CC(C)C1)n1nc(C)c2sc3ccccc3c2c1=O (stereo not given)	n	n	-8.8	n	16%	n
Cc1nn(-c2ccccc2)c(N2CCCC2)c1/C=N/Nc1ccc(S(N)(=O)=O)cc1[N+](=O)[O-]	n	n	-5	n	n	n
CCCCNC(=O)Nc1c(C(=O)OC)[nH]c2ccc(C)cc12	n	n	-6.9	n	n	n
CCOC(=O)c1ccc(NS(=O)(=O)c2ccc3c(c2)NC(=O)CCS3)cc1	n	n	-5.1	n	64%	n
COc1ccccc1C(=O)NC(C)c1cccc2ccccc12 (stereo not given)	n	n	-5.7	n	54%	n
N#C/C(=C\c1ccc(O)c(Br)c1)C(=O)NCc1ccccc1	n	n	-6.4	n	64%	n
CSc1oc(-c2cccs2)nc1S(=O)(=O)c1ccccc1	n	n	n	n	x	x
O=C(c1ccc(COc2ccccc2[N+](=O)[O-])o1)N1CCCCC1	n	n	n	n	x	x
CCOC(=O)N1CCN(C2CCCN(C(=O)c3cccc(Cl)c3)C2)CC1 (stereo not given)	n	n	n	n	x	x
CCn1cc(Cl)c(C(=O)Nc2nc3ccccc3n2CCN2CCCCC2)n1	9.6	n	n	n	x	x	CHT activ conf=53;HEK293 MP dye=-67
COc1cc(C(=O)Nc2sc3c(c2C(=O)NCc2ccco2)CCCC3)cc(OC)c1OC	7.6	n	n	n	x	x	CHT activ conf=n;HEK293 MP dye=n
CC(OC(=O)CC(NC(=O)c1ccccc1Cl)c1ccccc1)C(=O)Nc1cccc(Cl)c1Cl (stereo not given)	n	n	n	n	x	x	CHT activ conf=30.9;HEK293 MP dye=n
CCOC(=O)c1c(N=CN(C)C)c2cc([N+](=O)[O-])cnc2n1C	n	n	n	n	x	x	CHT activ conf=38;HEK293 MP dye=-46
c1cc(Nc2ncnc3sccc23)cc(-c2nnc3n2CCCCC3)c1	n	n	-6	n	57%	n
COc1ccc(Nc2cccc3ccccc23)cc1	n	n	n	n	x	x
CCC1CCC(N2CCN(c3ccc([N+](=O)[O-])cc3)CC2)CC1 (stereo not given)	n	n	n	n	x	x
CC[n+]1c(/C=C2/C=C(C)CC(C)C2)sc2ccccc21 (stereo not given)	n	n	n	n	x	x
O=C(NCc1nc2ccccc2[nH]1)C1=C[C@@H](c2ccc3c(c2)OCO3)C[C@@H](OCc2ccc(CO)cc2)O1	x	u	x	n	x	x
Cc1cccn2c(Nc3ccccc3)c(-c3ccccn3)nc12	n	n	n	n	x	x	CHT activ conf=41;HEK293 MP dye=-25
